Assay results taken from ChEMBL document CHEMBL4406821, “Novel dual inhibitors targeting CDK4 and VEGFR2 synergistically suppressed cancer progression and angiogenesis” (Eur J Med Chem, 2019).
Calls of active or inactive are those of the source. The rule behind the calls is not given here.

Assays:
MDA-MB-231 [1] = assay: Antiproliferative activity against human MDA-MB-231 cells at 40 nM assessed as reduction in cell viability incubated for 48 hrs by EdU staining based laser scanning confocal microscopy; assay type: functional
Method in brief: (§1)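 Cells, 5×10^4, were seeded in 24-well plates and treated for 48 h. They were then labeled using an EdU Apollo 488 imaging kit with Hoechst 33342 nuclear stain and imaged by laser scanning confocal microscopy. Percent EdU-positive cells = EdU-positive/Hoechst-stained × 100%.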

[2] = biological target: T1, Vascular endothelial growth factor receptor 2 (Homo sapiens, UniProt P35968); conditions: HUVEC, 40 nM
T1 sequence (P35968 whole entry): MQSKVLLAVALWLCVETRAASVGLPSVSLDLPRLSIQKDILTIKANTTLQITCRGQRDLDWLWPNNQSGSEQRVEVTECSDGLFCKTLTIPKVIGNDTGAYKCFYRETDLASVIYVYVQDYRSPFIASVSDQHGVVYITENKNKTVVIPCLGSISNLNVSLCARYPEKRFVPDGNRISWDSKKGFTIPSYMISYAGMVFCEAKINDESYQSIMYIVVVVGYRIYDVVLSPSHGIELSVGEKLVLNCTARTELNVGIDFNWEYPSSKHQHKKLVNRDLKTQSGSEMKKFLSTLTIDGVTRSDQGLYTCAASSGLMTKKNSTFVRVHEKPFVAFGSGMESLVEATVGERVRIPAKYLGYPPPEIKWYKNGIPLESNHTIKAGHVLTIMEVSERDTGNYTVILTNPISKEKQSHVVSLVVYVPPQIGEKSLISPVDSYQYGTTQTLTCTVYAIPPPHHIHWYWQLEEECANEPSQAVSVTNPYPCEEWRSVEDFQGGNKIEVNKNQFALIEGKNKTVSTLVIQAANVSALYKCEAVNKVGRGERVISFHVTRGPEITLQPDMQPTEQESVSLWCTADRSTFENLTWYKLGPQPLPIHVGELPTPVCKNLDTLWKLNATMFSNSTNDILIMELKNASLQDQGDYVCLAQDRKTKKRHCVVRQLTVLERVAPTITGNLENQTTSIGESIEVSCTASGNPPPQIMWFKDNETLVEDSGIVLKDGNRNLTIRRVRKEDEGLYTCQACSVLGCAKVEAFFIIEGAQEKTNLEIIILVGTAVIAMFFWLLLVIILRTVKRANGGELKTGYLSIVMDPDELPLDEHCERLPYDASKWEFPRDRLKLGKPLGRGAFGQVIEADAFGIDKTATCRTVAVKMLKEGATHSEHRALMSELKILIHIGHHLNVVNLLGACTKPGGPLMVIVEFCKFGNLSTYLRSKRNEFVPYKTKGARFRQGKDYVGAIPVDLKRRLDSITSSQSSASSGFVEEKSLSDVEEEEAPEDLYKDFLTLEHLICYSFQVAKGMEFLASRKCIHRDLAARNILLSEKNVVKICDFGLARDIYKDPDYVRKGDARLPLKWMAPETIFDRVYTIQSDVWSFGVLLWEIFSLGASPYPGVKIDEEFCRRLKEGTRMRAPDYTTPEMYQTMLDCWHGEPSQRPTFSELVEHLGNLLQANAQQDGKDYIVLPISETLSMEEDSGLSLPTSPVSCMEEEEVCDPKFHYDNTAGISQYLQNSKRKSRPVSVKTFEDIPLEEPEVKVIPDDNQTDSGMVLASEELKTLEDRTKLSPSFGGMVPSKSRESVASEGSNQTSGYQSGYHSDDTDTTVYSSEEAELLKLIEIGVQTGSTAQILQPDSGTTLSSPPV

[3] = biological target: T1, Vascular endothelial growth factor receptor 2; assay: Inhibition of VEGFR2 in HUVEC cells assessed as reduction in Akt phosphorylation at 20 to 40 nM incubated for 48 hrs by Western blot analysis; assay type: cell-based
Method in brief: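 HUVECs were maintained in 1640 medium with 10% FBS. They were treated with graded concentrations for 48 h, PBS-washed and lysed in RIPA buffer. Immunoblots were probed for total and phospho VEGFR2, STAT3, Akt, Erk1 and Src, each at 1:1000. β-actin served as loading control.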

SiHa [4] = assay: Inhibition of colony formation in human SiHa cells at 40 to 80 nM incubated for 5 days by crystal violet staining based light microscopy; assay type: functional, cell-based
Method in brief: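 4 × 10^3 cells per well were cultured with graded concentrations for 5 days. Cells were then fixed with 20% methanol, stained with 0.5% crystal violet and photographed by light microscopy.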

HeLa [5] = assay: Antiproliferative activity against human HeLa cells assessed as reduction in cell viability at 40 to 80 nM incubated for 48 hrs by EdU staining based laser scanning confocal microscopy; assay type: functional; method in brief: as §1
SiHa [6] = assay: Antiproliferative activity against human SiHa cells assessed as reduction in cell viability at 40 to 80 nM incubated for 48 hrs by EdU staining based laser scanning confocal microscopy; assay type: functional; method in brief: as §1
MDA-MB-231 [7] = assay: Induction of apoptosis in human MDA-MB-231 cells assessed as increase in early apoptotic cells at 20 to 40 nM incubated for 48 hrs by annexin V FITC and propidium iodide staining based flow cytometry; assay type: functional, cell-based
Method in brief: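 Cells were treated for 48 h, stained with FITC Annexin V and PI, and analyzed by flow cytometry to count early and late apoptotic cells.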

HeLa [8] = assay: Induction of apoptosis in human HeLa cells assessed as decrease in Ki67 expression at 40 to 80 nM incubated for 48 hrs by Western blot analysis; assay type: functional, cell-based
Method in brief: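 Cells were treated for 48 h, washed three times with PBS, and lysed in RIPA buffer. Immunoblots used anti-Rb, anti-phospho-Rb, anti-Ki67 and anti-Bcl-2 (each 1:1000), with β-actin as loading control.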

[9] = Toxicity in NOD/SCID BALB/c mouse xenografted with human SiHa cells assessed as toxic effects in liver at 40 mg/kg, po administered for 48 hrs by hematoxylin and eosin staining method; assay type: organism-based; conditions: in vivo
[10] = MRT (0 to t) in Sprague-Dawley rat at 10 mg/kg, iv by HPLC-MS analysis; assay type: ADME, organism-based; conditions: in vivo
[11] = biological target: 5'-AMP-activated protein kinase catalytic subunit alpha-2 (Homo sapiens) (UniProt P54646); assay: Inhibition of recombinant full length human AMPKalpha2 at 1 uM using AMARAASAAALAR as substrate incubated for 40 mins in presence of [gamma-33P]-ATP by scintillation counting method relative to control
5'-AMP-activated protein kinase catalytic subunit alpha-2 (Homo sapiens), sequence (P54646 whole entry, looked up): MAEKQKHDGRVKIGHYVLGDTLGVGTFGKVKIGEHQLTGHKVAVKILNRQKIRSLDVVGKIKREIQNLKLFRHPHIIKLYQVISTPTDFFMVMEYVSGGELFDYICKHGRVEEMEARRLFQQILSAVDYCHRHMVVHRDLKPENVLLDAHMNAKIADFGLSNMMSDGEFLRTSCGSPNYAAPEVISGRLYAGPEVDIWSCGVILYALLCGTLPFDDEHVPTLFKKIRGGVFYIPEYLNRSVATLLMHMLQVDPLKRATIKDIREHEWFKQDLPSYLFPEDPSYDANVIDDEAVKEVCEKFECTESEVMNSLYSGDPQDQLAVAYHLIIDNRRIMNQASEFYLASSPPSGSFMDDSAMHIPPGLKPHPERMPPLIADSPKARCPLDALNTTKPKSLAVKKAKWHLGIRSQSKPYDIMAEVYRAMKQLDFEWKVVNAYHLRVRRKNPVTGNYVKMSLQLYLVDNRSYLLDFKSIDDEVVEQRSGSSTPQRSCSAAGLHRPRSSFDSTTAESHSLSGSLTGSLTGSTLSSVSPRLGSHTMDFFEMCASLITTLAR
Method in brief: (§2)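 Kinase panel profiling at 1 μM performed by Eurofins KinaseProfiler; percent inhibition reported as mean of two independent experiments.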

[12] = tested on: Serine/threonine-protein kinase B-raf (Homo sapiens), P15056 [V600E]; assay: Inhibition of recombinant human BRAF V599E mutant (416 to end residues) at 1 uM using myelin as substrate incubated for 40 mins in presence of [gamma-33P]-ATP by scintillation counting method relative to control; method in brief: as §2
Serine/threonine-protein kinase B-raf (Homo sapiens), P15056 [V600E], sequence (P15056 whole entry V600E): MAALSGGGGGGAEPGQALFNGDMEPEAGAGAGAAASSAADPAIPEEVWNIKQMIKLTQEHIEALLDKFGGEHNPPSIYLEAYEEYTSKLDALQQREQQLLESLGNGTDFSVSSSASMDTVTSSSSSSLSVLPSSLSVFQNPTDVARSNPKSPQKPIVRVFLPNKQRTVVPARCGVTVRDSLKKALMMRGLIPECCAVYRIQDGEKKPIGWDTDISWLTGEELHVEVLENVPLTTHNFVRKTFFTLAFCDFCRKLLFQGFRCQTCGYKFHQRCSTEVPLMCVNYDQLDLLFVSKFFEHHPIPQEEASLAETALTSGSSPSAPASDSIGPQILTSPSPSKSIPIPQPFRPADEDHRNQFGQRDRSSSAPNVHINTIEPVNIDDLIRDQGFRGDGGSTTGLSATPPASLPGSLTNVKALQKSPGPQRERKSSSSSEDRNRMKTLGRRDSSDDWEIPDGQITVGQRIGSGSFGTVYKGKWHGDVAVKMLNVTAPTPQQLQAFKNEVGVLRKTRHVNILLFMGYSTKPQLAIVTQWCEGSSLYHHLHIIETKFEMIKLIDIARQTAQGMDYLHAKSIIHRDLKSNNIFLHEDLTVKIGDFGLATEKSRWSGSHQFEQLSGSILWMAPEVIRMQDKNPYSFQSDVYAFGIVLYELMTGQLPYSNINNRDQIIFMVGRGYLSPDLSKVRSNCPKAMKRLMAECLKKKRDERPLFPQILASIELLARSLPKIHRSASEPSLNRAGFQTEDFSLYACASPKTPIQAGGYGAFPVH

[13] = tested on: Serine/threonine-protein kinase Chk2 (Homo sapiens), O96017 [R145W]; assay: Inhibition of recombinant human CHK2 R145W mutant (5 to end residues) at 1 uM using KKKVSRSGLYRSP as substrate incubated for 40 mins in presence of [gamma-33P]-ATP by scintillation counting method relative to control; method in brief: as §2
[14] = tested on: Mast/stem cell growth factor receptor Kit (Homo sapiens), P10721 [V560G]; assay: Inhibition of recombinant human cKIT V560G mutant (544 to end residues) at 1 uM using GGMEDIYFEFMGG as substrate incubated for 40 mins in presence of [gamma-33P]-ATP by scintillation counting method relative to control
Method in brief: (§3)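 Tested at a single 1 uM in an outsourced commercial kinase-profiling panel, read as percent inhibition. Each value is the mean of two independent experiments.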

[15] = biological target: Macrophage colony-stimulating factor 1 receptor (Homo sapiens) (UniProt P07333); assay: Inhibition of recombinant human FMS (538 to end residues) at 1 uM using KKKSPGEYVNIEF as substrate incubated for 40 mins in presence of [gamma-33P]-ATP by scintillation counting method relative to control
[16] = biological target: Mitogen-activated protein kinase kinase kinase 11 (Homo sapiens) (UniProt Q16584); assay: Inhibition of recombinant human MLK3 at 1 uM incubated for 40 mins in presence of [gamma-33P]-ATP by scintillation counting method relative to control
Mitogen-activated protein kinase kinase kinase 11 (Homo sapiens), sequence (Q16584 whole entry, looked up): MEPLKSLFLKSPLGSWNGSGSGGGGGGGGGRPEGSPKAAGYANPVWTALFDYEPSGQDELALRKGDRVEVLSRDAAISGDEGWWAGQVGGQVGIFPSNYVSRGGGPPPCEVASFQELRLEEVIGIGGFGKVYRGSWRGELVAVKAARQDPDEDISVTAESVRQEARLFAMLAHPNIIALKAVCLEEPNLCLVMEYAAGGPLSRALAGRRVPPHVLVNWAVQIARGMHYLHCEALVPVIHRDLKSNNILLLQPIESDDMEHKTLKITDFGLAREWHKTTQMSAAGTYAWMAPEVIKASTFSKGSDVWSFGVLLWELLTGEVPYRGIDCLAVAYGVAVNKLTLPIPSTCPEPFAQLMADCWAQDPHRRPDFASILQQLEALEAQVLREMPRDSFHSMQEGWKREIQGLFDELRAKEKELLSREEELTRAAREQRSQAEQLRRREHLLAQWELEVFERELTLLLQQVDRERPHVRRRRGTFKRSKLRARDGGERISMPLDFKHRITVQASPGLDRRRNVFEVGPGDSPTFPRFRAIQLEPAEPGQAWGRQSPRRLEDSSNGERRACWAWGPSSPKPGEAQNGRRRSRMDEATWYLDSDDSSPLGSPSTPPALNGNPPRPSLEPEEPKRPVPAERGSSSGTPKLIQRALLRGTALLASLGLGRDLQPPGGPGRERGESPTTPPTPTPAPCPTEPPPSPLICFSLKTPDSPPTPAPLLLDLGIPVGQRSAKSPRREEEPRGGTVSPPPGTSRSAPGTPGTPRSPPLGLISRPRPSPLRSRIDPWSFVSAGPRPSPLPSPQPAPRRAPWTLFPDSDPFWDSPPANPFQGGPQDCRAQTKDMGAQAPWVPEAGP

[17] = biological target: MAP kinase-activated protein kinase 5 (Homo sapiens) (UniProt Q8IW41); assay: Inhibition of recombinant human full length PRAK at 1 uM using KKLRRTLSVA as substrate incubated for 40 mins in presence of [gamma-33P]-ATP by scintillation counting method relative to control
[18] = tested on: Platelet-derived growth factor receptor alpha (Homo sapiens), P16234 [D842V]; assay: Inhibition of recombinant human PDGFRalpha D842V mutant (550 to end residues) at 1 uM using GGMEDIYFEFMGGKKK as substrate incubated for 40 mins in presence of [gamma-33P]-ATP by scintillation counting method relative to control; method in brief: as §3
Platelet-derived growth factor receptor alpha (Homo sapiens), P16234 [D842V], sequence (P16234 whole entry D842V, the tested form may be a part): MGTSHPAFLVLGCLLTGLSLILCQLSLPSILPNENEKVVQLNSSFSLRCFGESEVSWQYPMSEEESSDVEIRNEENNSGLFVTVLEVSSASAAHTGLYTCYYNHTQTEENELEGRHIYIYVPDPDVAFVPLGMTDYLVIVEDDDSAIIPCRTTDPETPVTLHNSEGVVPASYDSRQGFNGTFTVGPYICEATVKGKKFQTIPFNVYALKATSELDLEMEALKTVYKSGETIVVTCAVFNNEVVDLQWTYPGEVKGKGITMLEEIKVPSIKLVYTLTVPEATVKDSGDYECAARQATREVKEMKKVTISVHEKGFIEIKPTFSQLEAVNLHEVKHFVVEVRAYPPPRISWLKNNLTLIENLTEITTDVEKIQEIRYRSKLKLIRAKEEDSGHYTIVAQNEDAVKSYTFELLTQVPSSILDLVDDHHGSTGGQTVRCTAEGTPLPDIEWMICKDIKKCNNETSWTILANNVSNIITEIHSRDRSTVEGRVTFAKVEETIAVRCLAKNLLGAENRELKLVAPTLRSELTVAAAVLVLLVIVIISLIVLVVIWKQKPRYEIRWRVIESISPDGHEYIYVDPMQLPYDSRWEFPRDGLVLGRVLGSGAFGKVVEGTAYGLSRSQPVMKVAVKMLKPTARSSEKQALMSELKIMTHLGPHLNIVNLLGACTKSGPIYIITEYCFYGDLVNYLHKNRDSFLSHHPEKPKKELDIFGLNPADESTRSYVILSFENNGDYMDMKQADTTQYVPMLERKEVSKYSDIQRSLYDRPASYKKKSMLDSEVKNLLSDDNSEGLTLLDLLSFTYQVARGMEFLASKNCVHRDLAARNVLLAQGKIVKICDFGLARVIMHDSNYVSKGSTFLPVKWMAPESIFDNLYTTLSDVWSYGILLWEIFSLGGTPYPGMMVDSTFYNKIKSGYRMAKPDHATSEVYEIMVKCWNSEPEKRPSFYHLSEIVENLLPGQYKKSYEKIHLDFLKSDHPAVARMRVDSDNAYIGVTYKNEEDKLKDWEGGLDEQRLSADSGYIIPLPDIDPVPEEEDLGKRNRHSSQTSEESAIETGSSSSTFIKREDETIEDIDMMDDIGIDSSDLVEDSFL

[19] = biological target: Serine/threonine-protein kinase PLK2 (Homo sapiens) (UniProt Q9NYY3); assay: Inhibition of recombinant human SNK (65 to 409 residues) at 1 uM using casein as substrate incubated for 40 mins in presence of [gamma-33P]-ATP by scintillation counting method relative to control
[20] = biological target: Serine/threonine-protein kinase 32A (Homo sapiens) (UniProt Q8WU08); assay: Inhibition of recombinant human full length STK32A at 1 uM using casein as substrate incubated for 40 mins in presence of [gamma-33P]-ATP by scintillation counting method relative to control
Serine/threonine-protein kinase 32A (Homo sapiens), sequence (Q8WU08 whole entry): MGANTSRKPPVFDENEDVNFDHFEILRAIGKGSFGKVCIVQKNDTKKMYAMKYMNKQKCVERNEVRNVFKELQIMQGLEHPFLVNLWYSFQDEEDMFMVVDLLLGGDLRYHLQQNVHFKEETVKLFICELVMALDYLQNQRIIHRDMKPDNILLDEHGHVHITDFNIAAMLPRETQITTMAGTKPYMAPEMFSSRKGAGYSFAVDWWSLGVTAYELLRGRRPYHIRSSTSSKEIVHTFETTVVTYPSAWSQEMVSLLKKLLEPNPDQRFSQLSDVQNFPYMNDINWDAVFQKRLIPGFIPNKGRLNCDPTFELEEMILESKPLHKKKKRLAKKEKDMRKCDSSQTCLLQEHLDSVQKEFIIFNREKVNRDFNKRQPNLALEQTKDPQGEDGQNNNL
Method in brief: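 Single-point inhibition at 1 uM measured in a commercial kinase profiling panel (KinaseProfiler); each value is the mean of two independent experiments.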

[21] = biological target: Serine/threonine-protein kinase ULK2 (Homo sapiens) (UniProt Q8IYT8); assay: Inhibition of recombinant human ULK2 (1 to 306 residues) at 1 uM using as casein substrate incubated for 40 mins in presence of [gamma-33P]-ATP by scintillation counting method relative to control; method in brief: as §3
[22] = Toxicity in BALB/c mouse assessed as effect on blood parameter by measuring lymphocytes content at 40 mg/kg, po administered once two days for 4 times by hematology analyzer; conditions: in vivo

COc1cc2nccc(Oc3ccc(NC(=O)C4(C(=O)Nc5ccc(F)cc5)CC4)cc3)c2cc1OC [CABOZANTINIB]
inhibition (MDA-MB-231 [1]): Active | inhibition [2]: Active

Cc1ccc(NC(=O)C2(C(=O)Nc3ccc(Nc4ncc(F)c(-c5cc(F)c6nc(C)n(C(C)C)c6c5)n4)cc3)CC2)cc1
inhibition [3]: Active | inhibition (SiHa [4]): Active | inhibition (HeLa [5]): Active | inhibition (SiHa [6]): Active | Activity (MDA-MB-231 [7]): Active | Activity (HeLa [8]): Active | Activity [9]: Non-Toxic | MRT last [10]: 2 h | inhibition [11]: 77% | inhibition [12]: 45% | inhibition [13]: 28% | inhibition [14]: 73% | inhibition [15]: 64% | inhibition [16]: -2% | inhibition [17]: 1% | inhibition [18]: 48% | inhibition [19]: 47% | inhibition [20]: 0% | inhibition [21]: 0% | Activity [22]: Non-Toxic
